# Experimental data gathered from unrelated publications.
# Protocols differ between the studies behind these lines.
# Effect on: cell growth or viability
SMILES,cell line,method,concentration,time,quantity,value
Nc1nc(S)nc(O)c1N=Cc1cn(-c2ccccc2)nc1-c1ccccc1,CCRF-CEM,,,48 h,CC50,< 20 µM
C=C(NC(=O)C(=C)NC(=O)c1csc(C2=N[C@@H]3c4csc(n4)[C@H]4NC(=O)c5csc(n5)[C@H]([C@](C)(O)[C@@H](C)O)NC(=O)[C@H]5CSC(=N5)/C(=C/C)NC(=O)[C@H]([C@@H](C)O)NC(=O)c5csc(n5)[C@]3(CC2)NC(=O)[C@H](C)NC(=O)C(=C)NC(=O)[C@H](C)NC(=O)[C@H]([C@@H](C)CC)N[C@@H]2C=Cc3c([C@H](C)O)cc(nc3[C@H]2O)C(=O)O[C@@H]4C)n1)C(N)=O,ES-2,,,,EC50,1.2 µM
O=C(N[C@@H](CSCc1nc2cc([N+](=O)[O-])ccc2[nH]1)C(=O)NO)c1ccccc1,HCC4006,MTT,,48 h,IC50,< 500 µM
Nc1nc(S)nc(O)c1N=Cc1cn(-c2ccccc2)nc1-c1ccc([N+](=O)[O-])cc1,CCRF-CEM,,,48 h,CC50,> 40 µM
O=C(N[C@@H](CSCc1ccc([N+](=O)[O-])cc1)C(=O)NO)c1ccccc1,HCC4006,MTT,,48 h,IC50,10.1 µM
Cc1nc(Nc2ncc(C(=O)Nc3c(C)cccc3Cl)s2)cc(N2CC[C@H](O)C2)n1,CCRF-CEM,ATP luminescence,10 µM,72 h,inhibition,14%
COc1cccc2c1C(=O)c1c(O)c3c(c(O)c1C2=O)C[C@@](O)(C(=O)CO)C[C@@H]3O[C@H]1C[C@H](N)[C@H](O)[C@H](C)O1,RKO,,,96 h,IC50,0.00473 µM
C[C@H](Nc1ccc2c(c1)OCCn1cc(N3C(=O)OC[C@H]3C(F)F)nc1-2)C(N)=O,HCC202,ATP luminescence,,5 days,EC50,0.0154 µM
COc1ccc(-c2nn(-c3ccccc3)cc2C=Nc2c(N)nc(S)nc2O)cc1,CCRF-CEM,,,48 h,CC50,< 20 µM
CC(=O)ON=C1C=CC(=C(C#N)c2ccccc2)C=C1,HDF-1,MTT,,24 h,IC50,27.4 µg/mL
Nc1nc(S)nc(O)c1N=Cc1cn(-c2ccccc2)nc1-c1ccc(Cl)cc1,CCRF-CEM,,,24 h,CC50,15.1 µM
CN1CCC(NC2CCc3[nH]c4c(C(N)=O)ccc(-c5ccccc5Cl)c4c3C2)CC1 (stereo not drawn),RKO,,,96 h,IC50,0.00017 µM
